ChEMBL document CHEMBL4196108, “5-Aroylindoles Act as Selective Histone Deacetylase 6 Inhibitors Ameliorating Alzheimer's Disease Phenotypes” (J Med Chem, 2018)
Calls of active or inactive are those of the source.

Assays:
[1] = molecular target: T1, Protein deacetylase HDAC6 (Mus musculus) (UniProt Q9Z2V5); experiment: Inhibition of HDAC6 in mouse Neuro-2a cells transfected with pCAX FLAG APP and pRK5-EGFP-Tau P301L plasmids assessed as increase in HSP70 protein expression 1 uM after 24 hrs by Western blot analysis; type: cell-based
T1 sequence (whole entry): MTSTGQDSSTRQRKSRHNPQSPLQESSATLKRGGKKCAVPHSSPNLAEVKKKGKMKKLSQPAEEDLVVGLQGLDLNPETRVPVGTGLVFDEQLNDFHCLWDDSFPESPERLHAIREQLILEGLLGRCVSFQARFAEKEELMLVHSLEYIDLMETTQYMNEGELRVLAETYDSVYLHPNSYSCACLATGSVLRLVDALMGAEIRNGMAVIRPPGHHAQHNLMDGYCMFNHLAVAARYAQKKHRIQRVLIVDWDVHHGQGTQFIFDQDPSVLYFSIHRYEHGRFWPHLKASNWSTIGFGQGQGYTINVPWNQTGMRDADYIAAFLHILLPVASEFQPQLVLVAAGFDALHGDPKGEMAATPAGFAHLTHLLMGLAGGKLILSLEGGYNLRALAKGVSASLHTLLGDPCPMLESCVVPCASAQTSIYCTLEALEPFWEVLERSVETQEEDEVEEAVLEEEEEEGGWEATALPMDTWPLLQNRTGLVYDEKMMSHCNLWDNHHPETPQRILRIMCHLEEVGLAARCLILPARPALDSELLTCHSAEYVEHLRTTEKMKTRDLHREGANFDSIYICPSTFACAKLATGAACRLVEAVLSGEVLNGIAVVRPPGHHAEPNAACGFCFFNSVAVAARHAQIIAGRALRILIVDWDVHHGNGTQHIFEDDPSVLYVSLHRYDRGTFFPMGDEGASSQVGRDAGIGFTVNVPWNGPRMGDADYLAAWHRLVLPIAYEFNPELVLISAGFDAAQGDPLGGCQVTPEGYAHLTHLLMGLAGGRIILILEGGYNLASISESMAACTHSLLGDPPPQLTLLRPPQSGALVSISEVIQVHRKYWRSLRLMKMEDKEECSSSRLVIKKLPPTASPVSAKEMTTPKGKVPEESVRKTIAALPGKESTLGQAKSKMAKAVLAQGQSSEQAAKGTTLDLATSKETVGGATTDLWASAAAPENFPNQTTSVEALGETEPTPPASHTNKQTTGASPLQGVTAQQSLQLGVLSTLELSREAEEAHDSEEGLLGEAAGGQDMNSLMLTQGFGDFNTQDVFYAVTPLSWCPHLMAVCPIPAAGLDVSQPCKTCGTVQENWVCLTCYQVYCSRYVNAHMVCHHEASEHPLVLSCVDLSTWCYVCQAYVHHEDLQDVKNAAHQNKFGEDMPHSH
Summary of the method: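 SH-SY5Y and Neuro-2a cells cotransfected 24 h with APP695/Tau P301L plasmids, treated 24 h at 1 µM (ACY-1215 reference). 30 µg lysate immunoprecipitated overnight at 4 °C with anti-HDAC6 or anti-acetyl-lysine antibodies plus protein A/G beads, run on 8% SDS-PAGE, probed for Hsp90; Hsp70 by immunoblot. Three independent experiments.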

[2] = tested on: Rattus norvegicus; experiment: Reversal of scopolamine-induced spatial memory impairment in Wistar rat assessed as decrease in transfer latency time at 25 mg/kg, po administered once daily for 1 week followed by scopolamine challenge 90 mins prior to test by elevated plus maze test; type: functional, organism-based
Summary of the method: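 Male Wistar rats, 7 weeks old, dosed orally at 25 mg/kg in 1% carboxymethyl cellulose/0.5% Tween 80 once daily. Scopolamine 1 mg/kg i.p. 90 min before test trial (controls excluded). Morris water maze (hidden platform escape latency), elevated plus maze (started at open-arm end, time to closed arm), then CA1 phospho-tau Ser396/Ser404 immunohistochemistry.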

[3] = tested on: Mus musculus; experiment: In vivo inhibition of HDAC6 in scopolamine-treated 3xTg-AD transgenic mouse brain hippocampal CA1 region assessed as increase in acetyl-alpha-tubulin level at 50 mg/kg, po by Western blot analysis; type: functional, organism-based
Summary of the method: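 Female 3xTg-AD mice, fed standard diet to 6 months of age, then dosed orally at 50 or 100 mg/kg once daily for three months. Brains removed; hippocampal tissue lysates immunoblotted for acetyl-α-tubulin and phospho-tau Ser396 and Ser404. Mean ± STD; one-way ANOVA.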

[4] = tested on: Mus musculus; experiment: In vivo inhibition of HDAC6 in 3xTg-AD transgenic mouse brain hippocampal CA1 region assessed as downregulation of Tau phosphorylation at Ser396 residue at 50 mg/kg, po administered daily for 3 months by Western blot analysis

COc1ccc(C(=O)c2ccc3c(ccn3Cc3ccc(C(=O)NO)cc3)c2)cc1
active: inhibition [1] | Activity [2] | inhibition [3] | inhibition [4]
